The source made the active and inactive calls. The rule behind the calls is not given here.
Tests used:
[1] = test system: Mycobacterium tuberculosis; assay: Binding affinity to Mycobacterium tuberculosis CYP124A1 assessed as type 1 binding mode at 0.05 to 0.2 uM by UV-visible spectrophotometry
Summary of the method: (§1)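 Spectral titration of each P450 with steroid solubilised in methyl β-cyclodextrin. Ligand-induced low-spin/high-spin shifts were followed in the Soret region and at ~650 nm to assign binding type. Absolute spectra of the P450–steroid complexes were also examined.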

[2] = test system: Mycobacterium tuberculosis; assay: Binding affinity to Mycobacterium tuberculosis CYP142A1 assessed as type 1 binding mode at 0.05 to 0.2 uM by UV-visible spectrophotometry; summary of the method: as §1
[3] = molecular target: T1, Steroid C26-monooxygenase (Mycobacterium tuberculosis, UniProt P9WPP1); assay: Binding affinity to Mycobacterium tuberculosis CYP125A1 assessed as type 1a binding mode at > 0.05 to 0.2 uM by UV-visible spectrophotometry; summary of the method: as §1
T1 sequence (P9WPP1 whole entry): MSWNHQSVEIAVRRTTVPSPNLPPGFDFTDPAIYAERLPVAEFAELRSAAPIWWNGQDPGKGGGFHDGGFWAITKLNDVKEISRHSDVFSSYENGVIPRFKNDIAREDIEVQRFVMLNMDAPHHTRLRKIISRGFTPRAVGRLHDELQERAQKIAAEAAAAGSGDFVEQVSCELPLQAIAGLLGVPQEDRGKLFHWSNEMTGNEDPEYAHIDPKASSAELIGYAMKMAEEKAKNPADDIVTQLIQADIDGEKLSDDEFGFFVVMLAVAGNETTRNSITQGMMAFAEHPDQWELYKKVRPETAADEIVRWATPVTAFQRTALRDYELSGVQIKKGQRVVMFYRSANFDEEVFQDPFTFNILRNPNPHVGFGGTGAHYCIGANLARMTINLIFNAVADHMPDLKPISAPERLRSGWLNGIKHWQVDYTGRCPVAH

[4] = test system: Mycobacterium tuberculosis; assay: Activity of Mycobacterium tuberculosis CYP142A1 assessed as apparent turnover number at 50 uM incubated for 1 hr at 25 degC by GC-MS method
Summary of the method: (§2)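 Each P450 (250 nM) was incubated with 50 μM substrate, 5 μg catalase, 50 μg/mL ferredoxin, 0.16 U/mL ferredoxin-NADP+ reductase, and an NADPH-regenerating system (1 mM glucose-6-phosphate, 2.4 U/mL G6P dehydrogenase, 5 mM MgCl2, 800 μM NADP+). Buffer was 50 mM potassium phosphate pH 7.5, 25 °C, 1 h. Quenched with HCl, extracted into hexanes, TMS-derivatised, GC-MS. Controls lacked P450 or NADPH.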

[5] = test system: Mycobacterium tuberculosis; assay: Activity of Mycobacterium tuberculosis CYP124A1 assessed as relative apparent turnover number at 50 uM incubated for 1 hr at 25 degC by GC-MS method relative to cholesterol
[6] = test system: Mycobacterium tuberculosis; assay: Activity of Mycobacterium tuberculosis CYP124A1 assessed as apparent turnover number at 50 uM incubated for 1 hr at 25 degC by GC-MS method; summary of the method: as §2
[7] = test system: Mycobacterium tuberculosis; assay: Activity of Mycobacterium tuberculosis CYP142A1 assessed as relative apparent turnover number at 50 uM incubated for 1 hr at 25 degC by GC-MS method relative to cholesterol
[8] = molecular target: T1, Steroid C26-monooxygenase; assay: Activity of Mycobacterium tuberculosis CYP125A1 assessed as relative apparent turnover number at 50 uM incubated for 1 hr at 25 degC by GC-MS method relative to cholesterol
[9] = molecular target: T1, Steroid C26-monooxygenase; assay: Activity of Mycobacterium tuberculosis CYP125A1 assessed as apparent turnover number at 50 uM incubated for 1 hr at 25 degC by GC-MS method; summary of the method: as §2
[10] = molecular target: T1, Steroid C26-monooxygenase; assay: Binding affinity to Mycobacterium tuberculosis CYP125A1 assessed as type 1 binding mode at 0.05 to 0.2 uM by UV-visible spectrophotometry; summary of the method: as §1
[11] = Binding affinity to Mycobacterium tuberculosis CYP124A1 by UV-visible spectrophotometry; settings: read-out: Kd(app); summary of the method: as §1
[12] = molecular target: T1, Steroid C26-monooxygenase; assay: Binding affinity to Mycobacterium tuberculosis CYP125A1 by UV-visible spectrophotometry; settings: read-out: Kd(app); summary of the method: as §1
[13] = test system: Mycobacterium tuberculosis; assay: Time dependent inhibition of Mycobacterium tuberculosis CYP124A1 at 50 uM incubated up to 3 hrs by HPLC
Summary of the method: (§3)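 P450 (5 μM) was pre-incubated with 50 μM test sterol in 50 mM potassium phosphate pH 7.5 with ferredoxin, reductase, catalase and NADPH-regenerating system. Controls received MβCD vehicle only. Aliquots taken over time were diluted twenty-fold into buffer with 50 μM cholest-4-en-3-one, spinach ferredoxin, reductase and 1 mM NADPH, run 10 min at 25 °C, and analysed by HPLC. Residual activity = % of control.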

[14] = test system: Mycobacterium tuberculosis; assay: Time dependent inhibition of Mycobacterium tuberculosis CYP142A1 at 50 uM incubated up to 3 hrs by HPLC; summary of the method: as §3
[15] = Binding affinity to Mycobacterium tuberculosis CYP142A1 by UV-visible spectrophotometry; settings: read-out: Kd(app); summary of the method: as §1
[16] = test system: Mycobacterium tuberculosis; assay: Binding affinity to Mycobacterium tuberculosis CYP124A1 assessed as type 1a binding mode at > 0.05 to 0.2 uM by UV-visible spectrophotometry; summary of the method: as §1

SMILES	Activity [1]	Activity [2]	Activity [3]	Kcat(app) [4]	Activity [5]	Kcat(app) [6]	Activity [7]	Activity [8]	Kcat(app) [9]	Activity [10]	Kd [11]	Kd [12]	inhibition [13]	inhibition [14]	Kd [15]	Activity [16]
CSCCC[C@@H](C)[C@H]1CC[C@H]2[C@@H]3CC=C4C[C@@H](O)CC[C@]4(C)[C@H]3CC[C@]12C	Active	Active	Active	–	–	–	–	–	–	–	–	–	–	–	–	–
CC(Br)CCC[C@@H](C)[C@H]1CC[C@H]2[C@@H]3CC=C4C[C@@H](O)CC[C@]4(C)[C@H]3CC[C@]12C (mixture of isomers)	Active	Active	–	0.299 s⁻¹	67.3%	0.0168 s⁻¹	107%	65.1%	0.3037 s⁻¹	Active	–	–	–	–	–	–
C=C(C)CCC[C@@H](C)[C@H]1CC[C@H]2[C@@H]3CC=C4C[C@@H](O)CC[C@]4(C)[C@H]3CC[C@]12C	Active	Active	Active	0.0183 s⁻¹	26.2%	0.00667 s⁻¹	6.7%	37%	0.178 s⁻¹	–	150 nM	250 nM	–	–	–	–
C[C@H](CCCBr)[C@H]1CC[C@H]2[C@@H]3CC=C4C[C@@H](O)CC[C@]4(C)[C@H]3CC[C@]12C	Active	Active	Active	–	–	–	–	–	–	–	–	–	–	–	–	–
CC(C)CCC[C@@H](C)[C@H]1CC[C@H]2[C@@H]3CC[C@@H]4C[C@@H](O)CC[C@]4(C)[C@H]3CC[C@]12C [COPROSTANOL]	Active	Active	–	0.12 s⁻¹	68.4%	0.0172 s⁻¹	43.1%	50.9%	0.2373 s⁻¹	Active	–	–	–	–	–	–
CCCCC[C@@H](C)[C@H]1CC[C@H]2[C@@H]3CC=C4C[C@@H](O)CC[C@]4(C)[C@H]3CC[C@]12C	Active	Active	–	0.0317 s⁻¹	48.6%	0.0117 s⁻¹	11.7%	18%	0.085 s⁻¹	Active	–	–	–	–	–	–
C=CCCC[C@@H](C)[C@H]1CC[C@H]2[C@@H]3CC=C4C[C@@H](O)CC[C@]4(C)[C@H]3CC[C@]12C	Active	Active	–	0.0183 s⁻¹	1.9%	0.0005 s⁻¹	6.7%	8%	0.0367 s⁻¹	Active	–	–	inactive	inactive	–	–
CC=C(C)CCC[C@@H](C)[C@H]1CC[C@H]2[C@@H]3CC=C4C[C@@H](O)CC[C@]4(C)[C@H]3CC[C@]12C (mixture of isomers)	Active	Active	–	–	22.4%	0.005 s⁻¹	–	29.9%	0.135 s⁻¹	Active	–	450 nM	–	–	160 nM	Active
CC(C)=CCC[C@@H](C)[C@H]1CC[C@H]2[C@@H]3CC=C4C[C@@H](O)CC[C@]4(C)[C@H]3CC[C@]12C [DESMOSTEROL]	Active	Active	–	0.115 s⁻¹	91.2%	0.0228 s⁻¹	41.4%	47.5%	0.2215 s⁻¹	Active	–	–	–	–	–	–
